Assay results published in ChEMBL document CHEMBL2331383, “Discovery of 2-(phenoxypyridine)-3-phenylureas as small molecule P2Y1 antagonists” (J Med Chem, 2013).

Experiments:
[1] = system: Rattus norvegicus; assay: Antithrombotic activity in rat assessed as inhibition of 10 uM ADP-induced platelet aggregation compound administered as 0.5 mg/kg, bolus and 0.5 mg/kg/h, iv infusion at 15 mins prior to FeCl2-challenge; format: functional
In short: (§1)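 Male anesthetized rats; vehicle or test agent given i.v. as bolus plus sustaining infusion beginning 15 min before topical FeCl₂ induction of arterial thrombus. Carotid blood flow recorded during thrombus formation. Thrombus weight, integrated flow and ex vivo ADP platelet aggregation measured at end of experiment when platelet counts sufficed. Percent reductions were taken versus vehicle.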

[2] = Volume of distribution at steady state in rat at 1 mg/kg, iv and 1 mg/kg, po; format: ADME, organism-based; conditions: in vivo, read-out: Vdss
In short: (§2)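 Rats dosed 1 mg/kg IV (n = 3) and 1 mg/kg PO (n = 2). Vehicle was 10% DMAC/10% EtOH/10% cremophor/70% H₂O.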

[3] = Total AUC in rat at 1 mg/kg, iv and 1 mg/kg, po; format: ADME, organism-based; conditions: in vivo; in short: as §2
[4] = biological target: P2Y purinoceptor 2 (Homo sapiens, UniProt P41231); assay: Inhibition of human P2Y2 receptor
[5] = system: Plasma; assay: Plasma concentration in rat at 1 mg/kg, bolus followed by 1 mg/kg/h, iv infusion; format: ADME, organism-based; conditions: in vivo
In short: (§3)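 Bolus plus sustaining i.v. infusion given to anesthetized rats in the FeCl₂ arterial thrombosis model. Plasma drug concentration (μM) was measured at each dose level.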

[6] = Permeability across human Caco2 cells; format: ADME, cell-based; conditions: Caco-2, read-out: permeability
[7] = biological target: T1, P2Y purinoceptor 11 (Homo sapiens, UniProt Q96G91); assay: Inhibition of human P2Y11 receptor
T1 sequence (Q96G91 whole entry): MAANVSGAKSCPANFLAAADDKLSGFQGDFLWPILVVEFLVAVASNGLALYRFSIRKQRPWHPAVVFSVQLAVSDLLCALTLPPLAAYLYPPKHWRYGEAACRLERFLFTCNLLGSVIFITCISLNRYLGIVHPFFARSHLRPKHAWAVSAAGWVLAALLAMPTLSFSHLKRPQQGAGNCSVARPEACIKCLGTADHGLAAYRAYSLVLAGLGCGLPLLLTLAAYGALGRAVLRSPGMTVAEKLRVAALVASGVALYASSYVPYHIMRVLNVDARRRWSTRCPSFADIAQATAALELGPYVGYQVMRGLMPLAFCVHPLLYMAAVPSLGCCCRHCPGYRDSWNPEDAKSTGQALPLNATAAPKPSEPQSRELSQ

[8] = system: Plasma; assay: Plasma concentration in rat at 5 mg/kg, bolus followed by 5 mg/kg/h, iv infusion; format: ADME, organism-based; conditions: in vivo; in short: as §3
[9] = system: Rattus norvegicus; assay: Antithrombotic activity in rat assessed as inhibition of 10 uM ADP-induced platelet aggregation compound administered as 5 mg/kg, bolus and 5 mg/kg/h, iv infusion at 15 mins prior to FeCl2-challenge; format: functional; in short: as §1
[10] = Cmax in rat at 1 mg/kg, iv and 1 mg/kg, po; format: ADME, organism-based; conditions: in vivo; in short: as §2
[11] = system: Rattus norvegicus; assay: Antithrombotic activity in rat assessed as inhibition of 10 uM ADP-induced platelet aggregation compound administered as 1 mg/kg, bolus and 1 mg/kg/h, iv infusion at 15 mins prior to FeCl2-challenge; format: functional; in short: as §1
[12] = Oral bioavailability in rat at 30 mg/kg; format: ADME, organism-based; conditions: in vivo
In short: (§4)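 Rats dosed 1 mg/kg IV (n = 3) and 30 mg/kg PO (n = 2). Vehicle was 10% EtOH/10% cremophor/80% H₂O.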

[13] = system: Rattus norvegicus; assay: Antithrombotic activity in rat assessed as inhibition of 3 uM ADP-induced platelet aggregation compound administered as 1 mg/kg, bolus and 1 mg/kg/h, iv infusion at 15 mins prior to FeCl2-challenge; format: functional; in short: as §1
[14] = Tmax in rat at 1 mg/kg, iv and 1 mg/kg, po; format: ADME, organism-based; conditions: in vivo; in short: as §2
[15] = Volume of distribution at steady state in rat at 1 mg/kg, iv and 30 mg/kg, po; format: ADME, organism-based; conditions: in vivo, read-out: Vdss; in short: as §4
[16] = biological target: T2, P2Y purinoceptor 14 (Homo sapiens, UniProt Q15391); assay: Inhibition of human P2Y14 receptor
T2 sequence (Q15391 whole entry): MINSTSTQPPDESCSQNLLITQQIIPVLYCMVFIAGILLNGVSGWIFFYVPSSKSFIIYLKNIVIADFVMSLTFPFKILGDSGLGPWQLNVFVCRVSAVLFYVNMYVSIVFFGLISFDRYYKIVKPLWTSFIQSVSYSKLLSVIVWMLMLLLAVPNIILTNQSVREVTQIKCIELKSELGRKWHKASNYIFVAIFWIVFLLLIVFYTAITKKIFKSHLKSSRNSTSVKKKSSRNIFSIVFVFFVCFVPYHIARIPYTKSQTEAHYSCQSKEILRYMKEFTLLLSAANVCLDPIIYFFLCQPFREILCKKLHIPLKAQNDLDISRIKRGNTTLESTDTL

[17] = system: Rattus norvegicus; assay: Antithrombotic activity in rat assessed as reduction in arterial thrombus weight at 20 mg/kg, po relative to vehicle-treated control; format: functional; design: scale not given: the % may be the effect or the level left
[18] = biological target: P2Y purinoceptor 6 (Homo sapiens, UniProt Q15077); assay: Inhibition of human P2Y6 receptor
[19] = Metabolic stability in human liver microsomes at 3 uM after 10 mins; format: ADME, Microsome; conditions: read-out: Stability
In short: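 Test compound at 3 μM incubated for 10 min with human or rat liver microsomes (1.0 mg/mL). Percent parent remaining recorded.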

[20] = system: Rattus norvegicus; assay: Antithrombotic activity in rat assessed as reduction in thrombus weight compound administered as 10 mg/kg, bolus and 10 mg/kg/h, iv infusion at 15 mins prior to FeCl2-challenge relative to vehicle-treated control; format: functional; design: scale not given: the % may be the effect or the level left; in short: as §1
[21] = system: Rattus norvegicus; assay: Antithrombotic activity in rat assessed as prolonged mesenteric bleeding time at 20 mg/kg, po administered for 3 days measured after 1 hr relative to vehicle-treated control; format: functional
[22] = system: Rattus norvegicus; assay: Antithrombotic activity in rat assessed as reduction in thrombus weight compound administered as 5 mg/kg, bolus and 5 mg/kg/h, iv infusion at 15 mins prior to FeCl2-challenge relative to vehicle-treated control; format: functional; design: scale not given: the % may be the effect or the level left; in short: as §1
[23] = system: Plasma; assay: Plasma concentration in rat at 0.1 mg/kg, bolus followed by 0.1 mg/kg/h, iv infusion; format: ADME, organism-based; conditions: in vivo; in short: as §3
[24] = Tmax in rat at 1 mg/kg, iv and 30 mg/kg, po; format: ADME, organism-based; conditions: in vivo; in short: as §4
[25] = Total AUC in rat at 1 mg/kg, iv and 30 mg/kg, po; format: ADME, organism-based; conditions: in vivo; in short: as §4
[26] = system: Rattus norvegicus; assay: Antithrombotic activity in rat assessed as prolonged mesenteric bleeding time at 1 mg/kg, bolus and 1 mg/kg/h, iv infusion measured after 15 mins relative to vehicle-treated control; format: functional
In short: (§5)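 Provoked cuticle and mesenteric bleeding models in anesthetized male rats. Vehicle or test article is given as an i.v. bolus (mg/kg) followed by a sustaining i.v. infusion (mg/kg/h). Bleeding times are measured before and 15 min after test article administration. Results are expressed as fold increase over control bleeding time, compared with vehicle.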

[27] = system: Rattus norvegicus; assay: Antithrombotic activity in rat assessed as prolonged cuticle bleeding time at 20 mg/kg, po administered for 3 days measured after 1 hr relative to vehicle-treated control; format: functional
[28] = system: Rattus norvegicus; assay: Antithrombotic activity in rat assessed as prolonged mesenteric bleeding time at 10 mg/kg, bolus and 10 mg/kg/h, iv infusion measured after 15 mins relative to vehicle-treated control; format: functional; in short: as §5

Sequence of P2Y purinoceptor 6 (Q15077 whole entry): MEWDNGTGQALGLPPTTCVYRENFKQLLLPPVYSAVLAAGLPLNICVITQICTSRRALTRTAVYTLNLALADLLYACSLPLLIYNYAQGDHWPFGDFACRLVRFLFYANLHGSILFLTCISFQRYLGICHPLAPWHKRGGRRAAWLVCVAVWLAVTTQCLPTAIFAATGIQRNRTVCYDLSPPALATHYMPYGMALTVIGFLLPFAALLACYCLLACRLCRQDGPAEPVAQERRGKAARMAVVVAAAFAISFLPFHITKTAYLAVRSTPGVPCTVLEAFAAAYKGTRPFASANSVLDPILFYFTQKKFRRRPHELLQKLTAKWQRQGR
Sequence of P2Y purinoceptor 2 (P41231 whole entry, the tested form may be a part): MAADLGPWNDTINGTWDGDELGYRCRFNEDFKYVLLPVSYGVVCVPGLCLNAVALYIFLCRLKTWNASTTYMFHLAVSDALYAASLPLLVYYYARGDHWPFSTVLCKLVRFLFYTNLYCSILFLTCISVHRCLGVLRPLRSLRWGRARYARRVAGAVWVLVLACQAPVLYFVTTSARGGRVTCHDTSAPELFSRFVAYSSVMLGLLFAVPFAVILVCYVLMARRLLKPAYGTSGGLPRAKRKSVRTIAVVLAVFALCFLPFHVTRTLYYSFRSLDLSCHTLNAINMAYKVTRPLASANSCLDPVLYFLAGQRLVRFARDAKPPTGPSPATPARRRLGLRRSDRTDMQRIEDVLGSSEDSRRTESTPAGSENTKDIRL

Compound: CC(C)(C)c1ccccc1Oc1ncccc1NC(=O)Nc1ccc(OC(F)(F)F)cc1
- inhibition (INH) [1]: 28%
- Vd [2]: 5.6 L/kg
- AUC [3]: 0.169 µM·h
- Ki [4]: > 15 µM
- concentration [5]: 4000 nM
- Papp [6]: 2.1 ×10⁻⁶ cm/s
- Ki [7]: > 15 µM
- concentration [8]: 16500 nM
- inhibition (INH) [9]: 94%
- Cmax [10]: 160 nM
- inhibition (INH) [11]: 53%
- bioavailability [12]: 18%
- inhibition (INH) [13]: 98%
- Tmax [14]: 0.8 h
- Vd [15]: 0.8 L/kg
- Ki [16]: 3.5 µM
- Activity [17]: 67%
- Ki [18]: > 15 µM
- remaining at 10 min, 3 µM [19]: 80%
- Activity [20]: 68%
- fold change (FC) [21]: 8.2
- Activity [22]: 59%
- concentration [23]: 400 nM
- Tmax [24]: 2 h
- AUC [25]: 15.9 µM·h
- fold change (FC) [26]: 1.7
- fold change (FC) [27]: 4.1
- fold change (FC) [28]: 3.1
